Common to all, as to assay type: functional, organism-based
Assay [1] relates to Saccharomyces cerevisiae. The assay is described as follows: Growth inhibition of RAD52/topoisomerase 1 deficient Saccharomyces cerevisiae RS321N harbouring plasmid containing human topoisomerase 1 in galactose medium after 48 hrs. The procedure, abridged: (§1)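 Strains: RS321N (rad52 top1) carrying a single-copy plasmid with human TOP1 under the GAL1 promoter; RS321NYCp50 (vector control, tested in galactose); RS322N (rad52). Cells diluted to OD600 0.01 in synthetic minimal medium with glucose or galactose. Compounds added in DMSO (final <1%). Incubated 48 h at 30 °C in a humidified chamber. Read as background-subtracted OD595. Growth decrease relative to drug-free wells, from concentration-response, gave IC50.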

The subject of assay [2] is Saccharomyces cerevisiae. The assay is described as follows: Growth inhibition of Saccharomyces cerevisiae RS321N containing YCp50 vector plasmid after 48 hrs. The procedure, abridged: as §1
The test system of assay [3] is Saccharomyces cerevisiae. In words: Growth inhibition of RAD52/topoisomerase 1 deficient Saccharomyces cerevisiae RS321N harbouring plasmid containing human topoisomerase 1 in glucose medium after 48 hrs. The procedure, abridged: as §1
Assay [4] concerns Saccharomyces cerevisiae. The assay is described as follows: Growth inhibition of RAD52 deficient Saccharomyces cerevisiae RS322 carrying pRAD52 in galactose medium after 48 hrs.
In assay [5] the test system is Saccharomyces cerevisiae. In words: Growth inhibition of RAD52 deficient Saccharomyces cerevisiae RS322 carrying pRAD52 in glucose medium after 48 hrs.
The subject of assay [6] is Saccharomyces cerevisiae. The assay is described as follows: Growth inhibition of Saccharomyces cerevisiae expressing wild type erg6 in glucose medium after 48 hrs.
The subject of assay [7] is Saccharomyces cerevisiae. In words: Growth inhibition of RAD52/topoisomerase-1 deficient Saccharomyces cerevisiae RS321 in glucose medium after 48 hrs. The procedure, abridged:
as §1

Assay [8] relates to Saccharomyces cerevisiae. The assay is described as follows: Growth inhibition of RAD52 deficient Saccharomyces cerevisiae RS322 in glucose medium after 48 hrs. The procedure, abridged:
as §1

≈ marks a conversion by molar mass, not a printed value. Where only a bound is given, the exact number is not on record here.

The term IC50 denotes the concentration that gives 50% inhibition. High values mean weaker potency, low ones greater potency. Take `CC[C@@]1(O)C(=O)OCc2c1cc1n(c2=O)Cc2cc3ccccc3nc2-1` [CAMPTOTHECIN]: the concentration for half-maximal inhibition (IC50) with Saccharomyces cerevisiae [1] is 0.014 µg/mL (≈ 0.0402 µM); in the assay on Saccharomyces cerevisiae [2], 0.16 µg/mL (≈ 0.459 µM); in the assay with Saccharomyces cerevisiae [3], greater than 100 µg/mL; in the assay with Saccharomyces cerevisiae [4], 0.18 µg/mL (≈ 0.517 µM); in the assay with Saccharomyces cerevisiae [5] it was greater than 100 µg/mL; with Saccharomyces cerevisiae [6], greater than 100 µg/mL. Moreover, the IC50 in the assay on Saccharomyces cerevisiae [7] is greater than 100 µg/mL; in the assay with Saccharomyces cerevisiae [8], 0.06 µg/mL (≈ 0.172 µM).

For the compound `CC[C@@]1(O)C(=O)OCc2c1cc1n(c2=O)Cc2cc3c(CN(C)C)c(O)ccc3nc2-1` [TOPOTECAN], the IC50 in the assay with Saccharomyces cerevisiae [1] was 9.9 µg/mL (≈ 23.5 µM); in the assay with Saccharomyces cerevisiae [3], greater than 100 µg/mL.

(Values after ChEMBL document CHEMBL1155589, “Use of COMPARE analysis to discover new natural product drugs: isolation of camptothecin and 9-methoxycamptothecin from a new source” (J Nat Prod, 2000).)
